fAUC/MIC, Drug uptake and MIC90 data for one compound are collected here from ChEMBL document CHEMBL1649178, “Penetration of moxifloxacin into bone evaluated by Monte Carlo simulation” (Antimicrob Agents Chemother, 2009).

Series [1] can be described thus: fAUC/MIC in osteomyelitis patient cortical bone at 400 mg, po administered for every 24 hrs at PKPD breakpoint at 1 mg/liter. The series is classed as functional. In outline: (§1)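 PKPD targets were derived by reverse engineering from success rates in clinical osteomyelitis studies, the expected AUCs at the doses used there, and published MIC distributions. Bone targets (total drug) use a ciprofloxacin bone/serum AUC ratio of 0.63. Concentration profiles were simulated for 10,000 patients given 400 mg orally q24h at steady state, without residual error, with serum protein binding assumed at 50%.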

The nature of series [2]: fAUC/MIC in osteomyelitis patient serum at 400 mg, po administered for every 24 hrs at PKPD breakpoint at 1 mg/liter. The series is classed as functional. The essentials:
as §1

A short description of series [3]: fAUC/MIC in osteomyelitis patient serum at 400 mg, po administered for every 24 hrs at PKPD breakpoint at 0.19 mg/liter. The series is classed as functional. In outline:
as §1

The nature of series [4]: fAUC/MIC in osteomyelitis patient cancellous bone at 400 mg, po administered for every 24 hrs at PKPD breakpoint at 0.25 mg/liter. The series is classed as functional. In outline: as §1
Series [5] in a line: Drug level in osteomyelitis patient cancellous bone at 400 mg, po administered for every 24 hrs. The following applies: human, in vivo. The series is classed as ADME, organism-based.
A short description of series [6]: fAUC/MIC in osteomyelitis patient serum at 400 mg, po administered for every 24 hrs at PKPD breakpoint at 0.375 mg/liter. The series is classed as functional. In outline: as §1
A short description of series [7]: Drug level in osteomyelitis patient cortical bone at 400 mg, po administered for every 24 hrs. The series is classed as ADME, organism-based, Bone element. Particulars: human, in vivo.
A further series concerns Staphylococcus aureus. Kind of series: Antimicrobial activity against Staphylococcus aureus.
A short description of series [8]: fAUC/MIC in osteomyelitis patient cancellous bone at 400 mg, po administered for every 24 hrs at PKPD breakpoint at 1 mg/liter. The series is classed as functional. The essentials: as §1
Series [9] in a line: fAUC/MIC in osteomyelitis patient cancellous bone at 400 mg, po administered for every 24 hrs at PKPD breakpoint at 0.375 mg/liter. The series is classed as functional. The essentials:
as §1

The nature of series [10]: fAUC/MIC in osteomyelitis patient cortical bone at 400 mg, po administered for every 24 hrs at PKPD breakpoint at 0.5 mg/liter. The series is classed as functional. The essentials: as §1
A short description of series [11]: fAUC/MIC in osteomyelitis patient cortical bone at 400 mg, po administered for every 24 hrs at PKPD breakpoint at 0.25 mg/liter. The series is classed as functional. In outline:
as §1

Each structure is given as a SMILES string. ≈ marks a conversion by molar mass, not a printed value.

As a reminder, the MIC90 is the lowest concentration that inhibits either 90% of growth or 90% of the strains tested, depending on the study. On to `COc1c(N2C[C@@H]3CCCN[C@@H]3C2)c(F)cc2c(=O)c(C(=O)O)cn(C3CC3)c12` [MOXIFLOXACIN], for which the fAUC/MIC in [1] is given as 13; in series [2], 15; in [3], 66; in [4], 55; in [6], 40; in series [8], 13. The values for the fAUC/MIC in series [9], in series [10] and in series [11] were 33, 33 and 55, respectively. The figures for the Drug uptake in [5] and in series [7] were 78% and 80%, respectively. Besides, the MIC90 in the series on Staphylococcus aureus amounted to 0.125 µg/mL (≈ 0.311 µM).
